We go through one compound from ChEMBL document CHEMBL1629532, “Design, synthesis, and structure-activity relationships of 3-ethynyl-1H-indazoles as inhibitors of the phosphatidylinositol 3-kinase signaling pathway” (J Med Chem, 2010).

One data set concerns HeLa. Put plainly: Growth inhibition of human HeLa cells after 72 hrs by ATPlite assay. It counts as functional. In outline:
(§1)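 Cells seeded at about 3000 per well, grown 24 h, then given fresh medium and test compound in triplicate at 0.5 to 100µM in DMSO (0.5% final). Exposure 72 h at 37 °C, 5% CO₂. Viability measured by ATPlite luminescence and normalized to DMSO-treated controls. GI50 obtained by curve fitting. HeLa cultured in DMEM/10% FBS; MCF7, MDA-MB-231 and PC3 cultured in RPMI+GlutaMAX/10% FBS.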
On the technique in general: ATP-based viability assays read luminescence as a measure of living cells.

Data set [1] deals with High affinity nerve growth factor receptor (Homo sapiens) (UniProt P04629). Put plainly: Inhibition of NTRK1 at 10 uM.
Sequence of High affinity nerve growth factor receptor (Homo sapiens) (P04629 33-796 limits assumed): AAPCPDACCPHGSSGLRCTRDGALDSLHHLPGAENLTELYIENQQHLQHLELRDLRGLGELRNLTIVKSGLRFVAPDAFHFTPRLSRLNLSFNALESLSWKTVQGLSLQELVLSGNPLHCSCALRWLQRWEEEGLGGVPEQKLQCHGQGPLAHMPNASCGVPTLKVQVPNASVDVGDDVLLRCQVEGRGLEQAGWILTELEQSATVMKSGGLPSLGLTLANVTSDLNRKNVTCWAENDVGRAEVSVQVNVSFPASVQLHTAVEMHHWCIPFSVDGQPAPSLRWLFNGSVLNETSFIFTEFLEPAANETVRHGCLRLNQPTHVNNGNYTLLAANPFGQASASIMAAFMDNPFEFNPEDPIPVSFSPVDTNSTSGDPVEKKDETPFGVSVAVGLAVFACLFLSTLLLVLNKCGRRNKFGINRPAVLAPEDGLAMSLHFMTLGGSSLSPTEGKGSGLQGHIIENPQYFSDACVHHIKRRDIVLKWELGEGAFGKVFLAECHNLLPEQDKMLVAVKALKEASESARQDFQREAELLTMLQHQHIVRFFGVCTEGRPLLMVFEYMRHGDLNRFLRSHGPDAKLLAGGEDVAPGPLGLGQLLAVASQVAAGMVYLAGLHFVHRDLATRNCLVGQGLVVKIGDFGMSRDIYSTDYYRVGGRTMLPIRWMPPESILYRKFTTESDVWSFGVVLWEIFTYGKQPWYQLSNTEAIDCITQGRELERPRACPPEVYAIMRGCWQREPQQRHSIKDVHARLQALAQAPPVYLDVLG
The target of data set [2] is Misshapen-like kinase 1 (Homo sapiens) (UniProt Q8N4C8). The data set can be described thus: Inhibition of MINK1 at 10 uM.
Sequence of Misshapen-like kinase 1 (Homo sapiens) (Q8N4C8 whole entry, looked up): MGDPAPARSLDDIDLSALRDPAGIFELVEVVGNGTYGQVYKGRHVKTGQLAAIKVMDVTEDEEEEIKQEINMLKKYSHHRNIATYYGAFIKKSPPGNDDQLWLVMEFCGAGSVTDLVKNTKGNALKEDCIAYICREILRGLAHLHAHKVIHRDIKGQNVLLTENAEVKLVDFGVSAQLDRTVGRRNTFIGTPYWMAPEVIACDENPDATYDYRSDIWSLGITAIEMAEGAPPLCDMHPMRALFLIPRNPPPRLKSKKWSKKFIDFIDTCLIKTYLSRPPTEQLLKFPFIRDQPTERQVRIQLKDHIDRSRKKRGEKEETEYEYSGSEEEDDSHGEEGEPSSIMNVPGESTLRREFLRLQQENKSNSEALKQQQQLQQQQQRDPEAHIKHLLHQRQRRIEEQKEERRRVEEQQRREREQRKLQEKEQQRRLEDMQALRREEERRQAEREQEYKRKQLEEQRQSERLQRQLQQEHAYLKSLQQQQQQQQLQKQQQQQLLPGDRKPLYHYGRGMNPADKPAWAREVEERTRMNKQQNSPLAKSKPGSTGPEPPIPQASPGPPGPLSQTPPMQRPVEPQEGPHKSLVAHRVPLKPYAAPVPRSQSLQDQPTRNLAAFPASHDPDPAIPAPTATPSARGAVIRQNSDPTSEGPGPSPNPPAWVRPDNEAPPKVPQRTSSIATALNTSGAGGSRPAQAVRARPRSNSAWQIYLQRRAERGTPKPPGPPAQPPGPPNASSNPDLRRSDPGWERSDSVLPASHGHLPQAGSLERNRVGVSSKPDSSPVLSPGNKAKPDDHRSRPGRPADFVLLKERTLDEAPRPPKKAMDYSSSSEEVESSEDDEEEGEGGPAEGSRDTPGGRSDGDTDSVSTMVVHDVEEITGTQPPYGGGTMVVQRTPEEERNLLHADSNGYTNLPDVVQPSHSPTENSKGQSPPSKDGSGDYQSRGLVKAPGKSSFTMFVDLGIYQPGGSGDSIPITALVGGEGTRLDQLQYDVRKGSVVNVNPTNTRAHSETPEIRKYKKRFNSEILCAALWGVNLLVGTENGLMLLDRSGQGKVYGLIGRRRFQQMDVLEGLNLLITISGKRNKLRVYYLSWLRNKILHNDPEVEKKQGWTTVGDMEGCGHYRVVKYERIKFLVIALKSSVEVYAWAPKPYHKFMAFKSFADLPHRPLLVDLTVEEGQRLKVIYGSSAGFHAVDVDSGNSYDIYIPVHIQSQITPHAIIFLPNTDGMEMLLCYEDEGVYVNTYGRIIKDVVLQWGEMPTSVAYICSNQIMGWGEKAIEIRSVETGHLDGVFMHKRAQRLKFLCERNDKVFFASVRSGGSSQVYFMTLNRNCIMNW
Data set [3] deals with Vascular endothelial growth factor receptor 3 (Homo sapiens) (UniProt P35916). Put plainly: Inhibition of FLT4 at 10 uM.
The test system of another data set is U-87MG ATCC. Put plainly: Growth inhibition of human U87 cells grown as spheroids assessed reduction in decrease in spheroid volumes reated consecutively for 6 days by hanging drop method. The class given is functional, cell-based. In outline:
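U87 glioblastoma spheroids formed by hanging drop, 200 cells per 20 µl drop, inverted for 5 days in a humidity chamber. Spheroids moved onto 1% low-melt agarose-coated wells. Compound or DMSO added every 24 h for 6 days. Volume (µm³) calculated from length and width measured with an optical micrometer. Four independent experiments.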

For data set [4], the target named is NUAK family SNF1-like kinase 1 (Homo sapiens) (UniProt O60285). The data set can be described thus: Inhibition of NUAK1 at 10 uM.
Data set [5] has as its target Muscle, skeletal receptor tyrosine-protein kinase (Homo sapiens) (UniProt O15146). Put plainly: Inhibition of MUSK at 10 uM.
The test system of a further data set is Plasma. The data set can be described thus: Metabolic stability in rat plasma assessed as compound remaining at 1 uM after 60 mins by Lc/Ms method. Particulars: 1 h. The class given is ADME, cell-free. In outline: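 Compound at 1 µM (2.5% DMSO final) in fresh rat plasma at 37 °C. Stopped at 0, 30 and 60 min with two volumes methanol plus internal standard, then LC-MS. Percent parent remaining relative to 0 min, from peak area ratios to internal standard. Duplicate runs, with a plasma-labile positive control.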

For data set [6], the system named is Leucine-rich repeat serine/threonine-protein kinase 2 (Homo sapiens), Q5S007 [G2019S]. Put plainly: Inhibition of LRKK2 G2019S mutant at 10 uM.
The test system of a further data set is Liver microsomes. Put plainly: Metabolic stability in rat liver microsomes. The class given is ADME, Microsome. In outline:
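Rat liver microsomes (1 mg/ml protein) with 4µM compound in 50mM phosphate pH 7.2. Pre-incubated 5 min at 37.5 °C, then started with 2mM NADPH and run 1 h. Samples taken every 15 min, quenched in methanol with internal standard, analyzed by LC-MS. Duplicate runs alongside two control compounds of known half-life. Half-life reported.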

Data set [7] deals with Cyclin-dependent kinase 5/CDK5 activator 1 (Homo sapiens) (UniProt Q00535+Q15078). The data set can be described thus: Inhibition of CDK5/P25 at 10 uM. The class given is protein-complex assay.
Data set [8] has as its target Myosin light chain kinase 2, skeletal/cardiac muscle (Homo sapiens) (UniProt Q9H1R3). The data set can be described thus: Inhibition of MYLK2 at 10 uM.
For data set [9], the target named is Mitogen-activated protein kinase kinase kinase kinase 4 (Homo sapiens) (UniProt O95819). The data set can be described thus: Inhibition of MAP4K4 at 10 uM.
Sequence of Mitogen-activated protein kinase kinase kinase kinase 4 (Homo sapiens) (O95819 2-1239 limits assumed): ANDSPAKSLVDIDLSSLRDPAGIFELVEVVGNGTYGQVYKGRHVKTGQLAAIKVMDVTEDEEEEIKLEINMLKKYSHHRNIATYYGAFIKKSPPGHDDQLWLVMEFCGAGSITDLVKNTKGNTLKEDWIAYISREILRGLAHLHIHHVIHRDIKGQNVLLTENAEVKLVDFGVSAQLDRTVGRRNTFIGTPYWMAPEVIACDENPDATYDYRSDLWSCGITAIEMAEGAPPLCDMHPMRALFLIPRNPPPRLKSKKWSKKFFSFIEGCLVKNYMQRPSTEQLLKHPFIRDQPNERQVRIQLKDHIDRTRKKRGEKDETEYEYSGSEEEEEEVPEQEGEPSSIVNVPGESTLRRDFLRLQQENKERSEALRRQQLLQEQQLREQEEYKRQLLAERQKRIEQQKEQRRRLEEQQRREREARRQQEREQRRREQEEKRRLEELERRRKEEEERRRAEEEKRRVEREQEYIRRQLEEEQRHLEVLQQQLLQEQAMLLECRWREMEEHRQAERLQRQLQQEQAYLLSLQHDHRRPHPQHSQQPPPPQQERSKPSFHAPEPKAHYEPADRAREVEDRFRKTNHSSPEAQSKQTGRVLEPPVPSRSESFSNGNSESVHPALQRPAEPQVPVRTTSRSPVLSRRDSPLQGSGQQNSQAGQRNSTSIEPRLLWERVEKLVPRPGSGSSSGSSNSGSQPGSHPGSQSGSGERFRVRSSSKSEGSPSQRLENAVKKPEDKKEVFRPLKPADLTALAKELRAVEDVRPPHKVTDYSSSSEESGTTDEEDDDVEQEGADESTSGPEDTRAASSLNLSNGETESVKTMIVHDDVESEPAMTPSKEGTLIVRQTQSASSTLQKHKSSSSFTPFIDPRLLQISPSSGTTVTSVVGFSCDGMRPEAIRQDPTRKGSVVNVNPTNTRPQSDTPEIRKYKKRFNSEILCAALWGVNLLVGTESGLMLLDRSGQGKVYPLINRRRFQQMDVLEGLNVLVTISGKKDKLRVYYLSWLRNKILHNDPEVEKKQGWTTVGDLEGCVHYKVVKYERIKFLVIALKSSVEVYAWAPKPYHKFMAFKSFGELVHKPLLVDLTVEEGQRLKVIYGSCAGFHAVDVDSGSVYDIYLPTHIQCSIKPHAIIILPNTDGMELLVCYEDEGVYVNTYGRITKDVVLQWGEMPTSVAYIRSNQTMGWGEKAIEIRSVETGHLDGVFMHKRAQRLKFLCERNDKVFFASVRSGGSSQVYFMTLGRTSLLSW
Data set [10] has as its target Phosphatidylinositol 4,5-bisphosphate 3-kinase catalytic subunit gamma isoform (Homo sapiens, UniProt P48736). The data set can be described thus: Inhibition of PI3Kgamma.
Data set [11] concerns the target BDNF/NT-3 growth factors receptor (Homo sapiens) (UniProt Q16620). The data set can be described thus: Inhibition of NTRK2 at 10 uM.
Data set [12] deals with Receptor-type tyrosine-protein kinase FLT3 (Homo sapiens), P36888 [D835Y]. The data set can be described thus: Inhibition of FLT3 D835Y mutant at 10 uM.
In data set [13] the test system is Proto-oncogene tyrosine-protein kinase receptor Ret (Homo sapiens), P07949 [Y791F]. The data set can be described thus: Inhibition of RET Y791F mutant at 10 uM.
Data set [14] addresses Serine/threonine-protein kinase haspin (Homo sapiens) (UniProt Q8TF76). The data set can be described thus: Inhibition of GSG2 at 10 uM.
Data set [15] has as its target Tyrosine-protein kinase ABL1 (Homo sapiens) (UniProt P00519). Put plainly: Inhibition of ABL1 […] mutant at 10 uM.
Data set [16] has as its system Proto-oncogene tyrosine-protein kinase receptor Ret (Homo sapiens), P07949 [V804L]. The data set can be described thus: Inhibition of RET V804L mutant at 10 uM.
Data set [17] concerns the target Mitogen-activated protein kinase 9 (Homo sapiens) (UniProt P45984). The data set can be described thus: Inhibition of JNK2 at 10 uM.
For the next data set, the system named is PC-3. Put plainly: Growth inhibition of human PC3 cells after 72 hrs by ATPlite assay. It counts as functional. Particulars: PC-3, 72 h. In outline: as §1
For data set [18], the target named is T1, Phosphatidylinositol 4,5-bisphosphate 3-kinase catalytic subunit delta isoform (Homo sapiens, UniProt O00329).
T1 sequence (O00329 whole entry): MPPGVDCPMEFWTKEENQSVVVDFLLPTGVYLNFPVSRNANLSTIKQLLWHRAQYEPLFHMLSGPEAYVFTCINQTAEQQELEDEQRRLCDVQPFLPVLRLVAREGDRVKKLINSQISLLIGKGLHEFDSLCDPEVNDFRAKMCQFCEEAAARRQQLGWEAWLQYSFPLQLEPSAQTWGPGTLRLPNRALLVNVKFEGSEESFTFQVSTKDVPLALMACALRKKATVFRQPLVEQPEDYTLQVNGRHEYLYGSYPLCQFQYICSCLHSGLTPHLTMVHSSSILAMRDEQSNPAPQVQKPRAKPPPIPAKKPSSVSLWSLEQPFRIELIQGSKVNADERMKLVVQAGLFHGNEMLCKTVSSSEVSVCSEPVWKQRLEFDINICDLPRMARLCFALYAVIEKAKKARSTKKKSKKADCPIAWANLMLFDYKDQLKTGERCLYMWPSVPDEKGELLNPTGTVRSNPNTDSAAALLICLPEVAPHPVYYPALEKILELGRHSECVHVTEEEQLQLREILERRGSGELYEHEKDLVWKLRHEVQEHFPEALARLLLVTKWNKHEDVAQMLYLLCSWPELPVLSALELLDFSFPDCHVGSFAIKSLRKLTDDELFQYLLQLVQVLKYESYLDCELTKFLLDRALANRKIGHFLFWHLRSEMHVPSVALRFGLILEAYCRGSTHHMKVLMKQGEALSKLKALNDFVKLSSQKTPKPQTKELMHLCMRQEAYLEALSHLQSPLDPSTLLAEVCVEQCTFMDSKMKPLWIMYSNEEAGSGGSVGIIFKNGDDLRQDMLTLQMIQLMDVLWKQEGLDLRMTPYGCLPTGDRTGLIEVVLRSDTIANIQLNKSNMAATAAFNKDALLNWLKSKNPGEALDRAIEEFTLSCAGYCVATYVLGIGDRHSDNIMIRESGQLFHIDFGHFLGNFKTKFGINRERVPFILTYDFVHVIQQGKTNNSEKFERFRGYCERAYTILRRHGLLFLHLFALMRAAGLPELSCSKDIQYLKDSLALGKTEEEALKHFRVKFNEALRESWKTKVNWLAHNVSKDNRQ
Put plainly: Inhibition of PI3Kdelta. Particulars: read-out: I50.

Activity calls are given as the source filed them. No cut-off for these calls is given here.

Sequence of BDNF/NT-3 growth factors receptor (Homo sapiens) (Q16620 32-822 limits assumed): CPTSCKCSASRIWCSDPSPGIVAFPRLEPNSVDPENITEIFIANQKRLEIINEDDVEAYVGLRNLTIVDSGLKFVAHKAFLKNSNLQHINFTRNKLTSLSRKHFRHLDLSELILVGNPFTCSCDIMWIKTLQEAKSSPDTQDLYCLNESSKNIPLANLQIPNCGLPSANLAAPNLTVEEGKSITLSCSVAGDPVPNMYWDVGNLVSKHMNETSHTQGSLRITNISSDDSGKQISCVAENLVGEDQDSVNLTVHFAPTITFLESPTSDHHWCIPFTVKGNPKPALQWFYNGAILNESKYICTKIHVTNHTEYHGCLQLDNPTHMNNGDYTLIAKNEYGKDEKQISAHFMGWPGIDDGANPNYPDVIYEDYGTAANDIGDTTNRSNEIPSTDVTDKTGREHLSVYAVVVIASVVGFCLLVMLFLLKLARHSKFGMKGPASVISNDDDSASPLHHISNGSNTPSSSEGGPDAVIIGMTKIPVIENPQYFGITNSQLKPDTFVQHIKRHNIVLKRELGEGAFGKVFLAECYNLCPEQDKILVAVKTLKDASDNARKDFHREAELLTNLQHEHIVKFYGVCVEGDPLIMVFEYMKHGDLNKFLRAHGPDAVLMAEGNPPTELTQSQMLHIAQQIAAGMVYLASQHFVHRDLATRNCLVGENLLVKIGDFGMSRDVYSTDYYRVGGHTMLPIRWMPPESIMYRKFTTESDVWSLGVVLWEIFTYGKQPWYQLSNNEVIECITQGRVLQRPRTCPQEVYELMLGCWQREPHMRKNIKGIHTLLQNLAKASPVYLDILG
Sequence of Serine/threonine-protein kinase haspin (Homo sapiens) (Q8TF76 whole entry): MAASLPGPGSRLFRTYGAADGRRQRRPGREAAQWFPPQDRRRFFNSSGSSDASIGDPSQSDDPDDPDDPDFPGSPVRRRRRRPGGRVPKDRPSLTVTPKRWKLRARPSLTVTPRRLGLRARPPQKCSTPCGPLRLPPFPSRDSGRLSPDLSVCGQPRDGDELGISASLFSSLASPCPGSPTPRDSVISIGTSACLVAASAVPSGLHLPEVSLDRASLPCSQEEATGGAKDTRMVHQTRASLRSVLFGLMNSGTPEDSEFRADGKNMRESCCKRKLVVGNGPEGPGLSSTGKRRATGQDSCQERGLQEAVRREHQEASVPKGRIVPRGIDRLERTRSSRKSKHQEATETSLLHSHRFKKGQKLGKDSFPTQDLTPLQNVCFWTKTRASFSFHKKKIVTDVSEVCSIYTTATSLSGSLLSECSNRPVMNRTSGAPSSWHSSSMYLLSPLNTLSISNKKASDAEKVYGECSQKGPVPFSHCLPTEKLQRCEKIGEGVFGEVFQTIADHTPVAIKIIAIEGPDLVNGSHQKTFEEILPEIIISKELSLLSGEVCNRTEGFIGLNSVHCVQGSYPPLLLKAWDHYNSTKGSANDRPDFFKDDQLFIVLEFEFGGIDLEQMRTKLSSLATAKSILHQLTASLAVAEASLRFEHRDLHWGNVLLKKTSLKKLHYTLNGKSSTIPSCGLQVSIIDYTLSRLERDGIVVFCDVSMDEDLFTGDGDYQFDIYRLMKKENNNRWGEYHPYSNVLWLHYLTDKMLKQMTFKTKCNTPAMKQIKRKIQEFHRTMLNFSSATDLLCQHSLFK

Broadly, the GI50 is the concentration at which growth is held to half of that of the control. Higher therefore signals less potent growth inhibition. In general, inhibition refers to the change of the read-out against control, counted positive when it falls. Lower therefore signals a response near the control. Consider `C(#Cc1n[nH]c2ccccc12)c1ccncc1`, for which the 50% growth inhibitory concentration (GI50) in the data set on HeLa was 2.53 µM; in the data set with PC-3 it was 2.43 µM. Further, the inhibition in data set [1], in [2], in data set [3], in data set [4], in [5] and in [6] was over 50% in each case. Further, the inhibition in data set [7], in data set [8], in data set [9], in data set [11], in data set [12] and in data set [13] was over 50% throughout. Further, the inhibition in [14], in data set [15], in [16] and in data set [17] was over 50% in each case. For the same compound, in the data set with U-87MG ATCC, the “growth inhibition (GI)” value was “Active”. Besides, the Stability in the data set on Plasma was 97%. The compound also yielded a t1/2 with Liver microsomes of 35 min. The IC50 was determined as 40 µM in data set [10] and 39 µM in data set [18].
